This is an account of results in ChEMBL document CHEMBL4428120, “In silico and in vitro methods to identify ebola virus VP35-dsRNA inhibitors” (Bioorg Med Chem, 2016).

SMILES strings stand for the structures. Active and inactive are the calls of the source. No cut-off for these calls is given here.

For assay [1], the system named is RNA. Nature of the assay: Binding affinity to RNA (unknown origin) assessed as inhibition of fluorescent dsRNA probe binding to DNA at 200 uM at 200 uM pre-incubated for 5 mins before dsRNA addition and measured after 5 mins by ethidium bromide displacement based EMSA method relative to control. The format is nucleic-acid assay. Background: Mobility shift assays separate free from complexed probe on a gel.

Assay [2] deals with DNA. Put plainly: Binding affinity to DNA (unknown origin) assessed as inhibition of fluorescent dsRNA probe binding to DNA at 200 uM at 200 uM pre-incubated for 5 mins before dsRNA addition and measured after 5 mins by ethidium bromide displacement based EMSA method relative to control. The format is nucleic-acid assay.
Assay [3] deals with Ebolavirus. Put plainly: Inhibition of fluorescent dsRNA probe binding to N-terminal His-tagged recombinant Ebola virus VP35 interferon inhibitory domain assessed as normalized intensity for DNA binding at 200 uM pre-incubated for 5 mins before dsRNA addition and measured after 5 mins by ethidium bromide displacement based EMSA method relative to control. Set-up: scale not given: the % may be the effect or the level left.

Assay [4] deals with Ebolavirus. Put plainly: Inhibition of fluorescent dsRNA probe binding to N-terminal His-tagged recombinant Ebola virus VP35 interferon inhibitory domain at 200 uM pre-incubated for 5 mins before dsRNA addition and measured after 5 mins by ethidium bromide displacement based EMSA method relative to control. An outline of the steps: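 Recombinant VP35 IID was expressed in E. coli BL-21 and purified on Ni-NTA. It was 400 nM before probe addition, in 10 mM Tris-HCl pH 7.5, 10 mM NaCl, 10% glycerol, with 200 μM compound for 5 min. An equal volume of 60 nM Cy5.5-labelled 10-bp dsRNA was added, then 5 min at room temperature and then on ice. Run on 1% agarose in chilled TAE; infrared scan.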

A short description of assay [5]: (§1) Inhibition of fluorescent dsRNA probe binding to N-terminal His-tagged recombinant Ebola virus VP35 interferon inhibitory domain pre-incubated for 5 mins before dsRNA addition and measured after 5 mins by ethidium bromide displacement based EMSA method relative to control. Further details: species or system Ebolavirus. In short, it runs like this: (§2)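 EMSA: Ni-NTA-purified recombinant VP35 IID was 400 nM before probe addition, in Tris-HCl pH 7.5/NaCl/10% glycerol buffer. Compound was diluted twofold serially from 200 μM and incubated 5 min. An equal volume of 60 nM Cy5.5-dsRNA probe was added, then 5 min at room temperature and then on ice. Agarose gel, infrared scan; IC50 taken from the dose-response.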

The test system of assay [6] is Ebolavirus. The assay is described as §1. In short, it runs like this:
as §2

Consider `Cc1nc(-n2nc(-c3ccccc3)cc2-c2ccccc2)sc1C(=O)/C=C/c1ccc([N+](=O)[O-])cc1`, for which the result in assay [1] and in assay [2] was inactive. The Activity in assay [3] was 76.3%.
Broadly, the inhibition is the relative decrease from the control value, in per cent. `CN1CCN(CCSC(=O)C(Cl)(c2ccccc2)C2CCCC2)CC1` (stereo not drawn): the outcome in assay [1] and in assay [2] was inactive. The inhibition in assay [4] is above 50%. Moreover, the Activity in assay [3] lay within 72.3 to 91.8%.
For the molecule `CCC(=O)NNC(/C=C/c1cccc(O)c1)=C1/S/C(=N\c2ccc(C)cc2[N+](=O)[O-])N=C1C`, the result in assay [1] and in assay [2] was inactive. For the same molecule, the Activity in assay [3] is 73.8 to 92.7%.
As for `CCOC(=O)NC(NC(=O)OCC)c1ccc(C(NC(=O)OCC)NC(=O)OCC)cc1`, the result in assay [1] and in assay [2] was inactive. The inhibition in assay [4] is above 50%. In assay [3], the Activity was 79.6 to 108%.
With `Nc1nnc2nc(CC(=O)c3cccc([N+](=O)[O-])c3)c(CC(=O)c3cccc([N+](=O)[O-])c3)nn12`, the result in assay [1] and in assay [2] was inactive. Besides, the Activity in assay [3] fell in the range of 60.7 to 88.8%.
As usually defined, the IC50 is the concentration that inhibits the measured activity by half. In the case of `NC(=O)NC(NC(=O)NC(NC(N)=O)c1ccco1)c1ccco1` (stereo not drawn), the result in assay [1] and in assay [2] was inactive. In addition, the inhibition in assay [4] is above 50%. For the same molecule, the IC50 in assay [5] turned out to be 4 µM. The Activity in assay [3] was in the range of 98.1 to 116%.
In the case of `CNCc1ccco1`, the result in assay [1] and in assay [2] was inactive. Further, the inhibition entry in assay [4] was “inactive”. Moreover, the Activity in assay [3] lay within 110 to 117%.
On to `CCOc1ccccc1C(SCC(=O)O)SCC(=O)O`, for which the outcome in assay [1] and in assay [2] was inactive. For the same molecule, the inhibition in assay [4] was above 50%. Moreover, the Activity in assay [3] was in the range of 92 to 107%.
`O=C(OCCCCOC(=O)N1C(=O)c2ccccc2C1=O)N1C(=O)c2ccccc2C1=O`: the result in assay [1] and in assay [2] was Active. For the same molecule, the inhibition in assay [4] is above 50%. Further, the Activity in assay [3] lay within 46.8 to 78.5%.
In the case of `COC1=C/C(=C/C=C(\NNC(=S)NN)c2sc(NNC(C)=O)nc2C)C=CC1=O`, the result in assay [1] and in assay [2] was inactive. The inhibition entry in assay [6] was “Dose-dependent effect”. In addition, the IC50 in assay [5] turned out to be 20 µM. Further, in assay [3], the Activity stood at 81.5%.
In the case of `c1coc(CNCNCc2ccco2)c1`, the outcome in assay [1] and in assay [2] was inactive. Moreover, in assay [4], the inhibition result was “inactive”. Moreover, the Activity in assay [3] fell in the range of 45 to 98.4%.
